Here are results for seven compounds from ChEMBL document CHEMBL1125703, “Synthesis, hydrolysis rates, supercomputer modeling, and antibacterial activity of bicyclic tetrahydropyridazinones” (J Med Chem, 1991).

Format in all cases: ADME
Conditions in all cases: buffer

The nature of series [1]: Compound was evaluated for its hydrolysis at pH 9 half life period (T1/2). The gist of the method: (§1)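 Alkaline hydrolysis, i.e. chemical reactivity of the lactam ring with hydroxide ion, followed by pH stat at the pH named in the line. Ionic strength (μ) was 0.5 and the temperature 35 °C. Pseudo-first-order rate constants and half-lives were obtained under these conditions. Some entries are single determinations.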

Series [2] in a line: Compound was evaluated for its hydrolysis at pH 9 expressed as pseudo first order rate constant (K) (micro = 0.5). The gist of the method: as §1
Series [3] can be described thus: Compound was evaluated for its hydrolysis at pH 9 for half life period (T1/2). The gist of the method:
as §1

Series [4] in a line: Compound was evaluated for its hydrolysis at pH 10 expressed as pseudo first order rate constant (K) (micro = 0.5). The gist of the method:
as §1

Series [5] is described as follows: Compound was evaluated for its hydrolysis at pH 10 half-life period (T1/2). The gist of the method: as §1

The compound `CO/N=C(/C(=O)NC1CN2CC(C#N)=C(C(=O)O)N2C1=O)c1csc(N)n1` (stereo not given) had a half-life in series [1] of 24 min. In series [2], the k was 1.73 h⁻¹.

The compound `CO/N=C(\C(=O)NC1CN2CC(C(C)=O)=C(C(=O)O)N2C1=O)c1csc(N)n1` (stereo not given) showed a half-life in series [1] of 57.6 min. Also, the k in series [2] was 0.724 h⁻¹.

The compound `CO/N=C(/C(=O)NC1CCN2CC(C(C)=O)=C(C(=O)O)N2C1=O)c1csc(N)n1` (stereo not given) gave a half-life in series [3] of 13.2 min. In series [2], this compound gave a k of 3.16 h⁻¹.

For `CO/N=C(/C(=O)NC1CCN2CC(C(=O)[O-])=C(C(=O)[O-])N2C1=O)c1csc(N)n1.[Na+].[Na+]` (stereo not given), the half-life in series [1] is 2880 min; in series [5] it was 285 min. Besides, the k was found to be 0.146 h⁻¹ in series [4] and 0.0144 h⁻¹ in series [2].

In series [1], `CO/N=C(/C(=O)NC1CCN2CC(C#N)=C(C(=O)O)N2C1=O)c1csc(N)n1` (stereo not given) had a half-life of 24 min. The compound also had a k in series [2] of 1.75 h⁻¹.

As to `CO/N=C(/C(=O)NC1CN2CC(C(=O)O)=C(C(=O)O)N2C1=O)c1csc(N)n1` (stereo not given), in series [4], the k came to 0.324 h⁻¹. This compound showed a half-life in series [5] of 128 min.

Consider `CC1(C)S[C@@H]2[C@H](NC(=O)COc3ccccc3)C(=O)N2[C@H]1C(=O)O` [PENICILLIN V], for which the k in series [4] is 0.248 h⁻¹.
